Most compounds without a hit are left out; they make up all but 5.1% or so of the library.
STAT1 act: activators of IFN-gamma induced STAT1 signaling; hit rate 2.6% among 200,000; NIH 3T3 STAT1-luciferase reporter, luminescence; 100% = IFN-gamma alone, no compound; activation (% of control), % at 5.5 µM;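 active = activation above the screen-wide mean activation plus 3 SD, cut at about 130% in these data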
STAT1 blocker: STAT1 signaling inhibition | NIH 3T3 STAT1-luciferase reporter, IFN-gamma, luminescence | inhibition, % at 5.5 µM | hit rate 0.35% among 200,000;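 active = inhibition above a set limit, the mean inhibition across all tested compounds plus 3 SD, cut at about 34% in these data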
APP 5'UTR act: APP 5'UTR luciferase reporter activation; SH-SY5Y APP 5'UTR luciferase reporter, luminescence; zero percent = DMSO vehicle wells; activation, % at 2 µM; hit rate 1% among 190,000; AID 1276;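 active = activation above a set limit, based on mean plus 3 SD of controls, cut at about 140% in these data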
STAT3 activator: increases IL-6 driven STAT3 reporter signal | U3A cells, IL-6 STAT3-luciferase reporter, luminescence; 100% = signal with IL-6 EC80 alone | activation (% of control), % at 5.6 µM | AID 871 | hit rate 0.91% among 190,000;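 active = activation above the screen-wide mean of compound activation plus 3 SD, cut at about 130% in these data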
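Test system: Human STAT1-deficient U3A cells with stable STAT3-luciferase reporter | Also added: Interleukin-6, 33 ng/mL | Timing: Compound pre-incubation 1 h before IL-6, then 6 h stimulation at 37 °C | Technique: Luciferase reporter luminescence | Read-out: Percent of IL-6-only median luminescence | Benchmarks: IL-6-only wells as 100% reference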
STAT3 inh-1: reduces IL-6 driven STAT3 reporter signal | U3A cells, IL-6 STAT3-luciferase reporter, luminescence; host cell line lacks STAT1 | inhibition, % at 5.5 µM | hit rate 0.89% among 190,000;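 active = inhibition above the mean inhibition across all screened compounds plus 3 SD, cut at about 44% in these data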
NF-kB expr up: compounds increasing NF-kB expression in human neuronal cells; hit rate 1.6% among 190,000; fold change at 12.5 µM; NF-kB reporter expression; active compounds read high; in the data active = fold change above about 3.3
STAT3 inh-2: confirmation of STAT3 signaling inhibitors; shares compounds with STAT3 inh-1; U3A cells, IL-6 STAT3 luciferase reporter, luminescence; cell line lacks STAT1; inhibition, % at 5.7 µM; hit rate 45% among 1,200; AID 1265;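 active = inhibition above the hit cutoff computed for the primary STAT3 screen, cut at about 44% in these data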
NFkB inh 2: NF-kappaB inhibition in STAT3 inhibitor counter-screen; shares compounds with STAT3 inh-1; hit rate 36% among 1,200; inhibition, % at 5.7 µM; HEK293T NF-kB luciferase reporter, TNF-alpha induced;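 active = inhibition above the mean of solvent-only control wells plus 3 SD, cutoff set per campaign, cut at about 13% in these data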
STAT1 inh STAT3c: counter-screen for STAT3 inhibitors: STAT1 inhibition; NIH 3T3 STAT1-luciferase reporter, IFN-gamma induced, luminescence; inhibition, % at 5.7 µM; hit rate 27% among 1,200; shares compounds with STAT3 inh-1;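 active = inhibition above the mean plus 3 SD of solvent-only control wells, limit set per screening run, cut at about 16% in these data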
Each line names hits and unclear results; the compound was inactive in the other large screens (follow-up assays come after a bar, where shown).

O=[N+]([O-])c1ccc(O)c(C=Nc2ccc3c(c2)OCCO3)c1	STAT3 inh-1 44.5 | STAT3 inh-2 inactive | NFkB inh 2 inactive | STAT1 inh STAT3c inactive
N#Cc1nc(N2CCCC2)nc(N2CCCC2)n1	STAT3 inh-1 55.7 | STAT3 inh-2 56.1 | NFkB inh 2 27.7 | STAT1 inh STAT3c inactive
COc1cc(NC(=O)c2ccc([N+](=O)[O-])o2)ccc1NC(=O)c1cccs1	STAT3 inh-1 43.6 | STAT3 inh-2 inactive | NFkB inh 2 inactive | STAT1 inh STAT3c inactive
C[C@H]1O[C@@H](O[C@H]2[C@@H](O)C[C@H](O[C@H]3[C@@H](O)C[C@H](O[C@H]4CC[C@@]5(C)[C@H](CC[C@@H]6[C@@H]5C[C@@H](O)[C@]5(C)[C@@H](C7=CC(=O)OC7)CC[C@]65O)C4)O[C@@H]3C)O[C@@H]2C)C[C@H](O)[C@@H]1O	STAT3 inh-1 86.9 | STAT3 inh-2 82.0 | NFkB inh 2 inactive | STAT1 inh STAT3c inactive
CCCc1n[nH]c2c1C(=O)C(C(=O)OC)C(C)(C)C2 (stereo not given)	none
Cc1nc(NCCc2ccc(S(N)(=O)=O)cc2)c2c(C)c(C)sc2n1	STAT3 inh-1 54.5 | STAT3 inh-2 47.9 | NFkB inh 2 inactive | STAT1 inh STAT3c 30.0
Cc1cc(Cl)c(S(=O)(=O)N2CCSCC2)cc1OCC(=O)NC1CCCCC1	STAT3 inh-1 67.0 | STAT3 inh-2 67.1 | NFkB inh 2 15.3 | STAT1 inh STAT3c inactive
O=C(NN=C1CCCCCCCCCCC1)c1cccc(S(=O)(=O)N2CCOCC2)c1	none
O=C(COC(=O)[C@H](Cc1c[nH]c2ccccc12)NC(=O)c1cccs1)NCc1ccccc1	none
Cc1nc(C)c(C(=O)Nc2ncc([N+](=O)[O-])s2)o1	STAT3 inh-1 67.7 | STAT3 inh-2 inactive | NFkB inh 2 inactive | STAT1 inh STAT3c inactive
COc1ccc(-c2nnc(SC(C)C(=O)NNC(=O)c3ccc(C)cc3)o2)cc1 (stereo not given)	none
CC(C)(C)c1cc(=O)n(-c2ccccc2)[nH]1	none
Cc1ccccc1Nc1nc(N)c2ccccc2n1	APP 5'UTR act 144.1, STAT3 inh-1 61.1, NF-kB expr up 8.95 | STAT3 inh-2 inactive | NFkB inh 2 inactive | STAT1 inh STAT3c inactive
CCNC(=S)NN(c1ccccc1)c1ccccc1	none (no result: APP 5'UTR act)
CCCCCCCc1nc2c(=O)[nH]c3ccccc3c2o1	none (no result: NF-kB expr up)
O=C1C(=C2SCCCS2)CC/C1=C\c1ccc(F)cc1	STAT3 inh-1 115 | STAT3 inh-2 93 | NFkB inh 2 81 | STAT1 inh STAT3c inactive
COc1ccc(C2C3CCCCC3(O)CCN2C(=O)c2cccs2)cc1 (stereo not given)	none
CC(C(N)=O)N1C(=O)c2cccc3cccc1c23 (stereo not given)	none
CCCC(C)NC(=O)CSc1nc(-c2ccccc2)cn1N (stereo not given)	none
COC(=O)/C(=C/c1c[nH]c2ccccc12)NC(C)=O	none
N=c1cc(C2(O)CCCCC2)n2c(nc3ccccc32)s1	APP 5'UTR act 184.9, STAT3 inh-1 61.3, NF-kB expr up 4.09 | STAT3 inh-2 inactive | NFkB inh 2 inactive | STAT1 inh STAT3c inactive
Cc1cccn2c(NCc3ccc4c(c3)OCO4)c(-c3ccc(O)cc3)nc12	none
Cc1ccc(CNC(=O)c2ccc(OCC3CCCO3)cc2)cc1 (stereo not given)	none
Cc1csc2ncnc(NCCc3ccccn3)c12	STAT1 blocker 34.5, STAT3 inh-1 72.1 | STAT3 inh-2 74.7 | NFkB inh 2 24.6 | STAT1 inh STAT3c 23.6
CCC(=O)NNc1nc2c(Cl)cccc2s1	none
Cc1ccc(Cn2ncc3c(N4CCN(Cc5ccc(Cl)cc5)CC4)ncnc32)cc1	STAT3 inh-1 54 | STAT3 inh-2 49 | NFkB inh 2 25 | STAT1 inh STAT3c inactive
Cc1cc(C=C2C(=O)c3ccccc3C2=O)c(C)n1-c1ccccc1	STAT3 inh-1 74.9 | STAT3 inh-2 inactive | NFkB inh 2 inactive | STAT1 inh STAT3c inactive
CCOC(=O)c1nnn(CC(=O)NC(=O)Nc2cccc(CC)c2)c1C(=O)OCC	none
O=C(O)COn1c(-c2ccc(Cl)cc2)nc2ccc(Cl)cc21	none
O=C(c1cc2ccccc2c(=O)o1)N1CCCCCC1	none
COc1ccc(CCNc2cc(N3CCN(C(=O)c4ccccc4F)CC3)ccc2[N+](=O)[O-])cc1OC	STAT3 inh-1 69 | STAT3 inh-2 84 | NFkB inh 2 37 | STAT1 inh STAT3c 19
O=C(Nc1ccncc1)c1ccc2c(c1)C(=O)N(C1CCCCC1)C2=O	STAT3 inh-1 75.3 | STAT3 inh-2 66.0 | NFkB inh 2 inactive | STAT1 inh STAT3c inactive
CN(Cc1ccccc1)S(=O)(=O)c1ccc(Cl)c(C(=O)NCCc2ccccn2)c1	none
O=C(c1cc(-c2cccnc2)nc2ccc(Br)cc12)N1CCC2(CC1)OCCO2	none (no result: NF-kB expr up)
Nc1ccc(NC(=O)c2cccs2)cc1	none
COC(=O)CC1C(=O)NCCN1C(=O)c1ccc(S(=O)(=O)N2CCOCC2)cc1 (stereo not given)	none
Cc1ccc(N=Nc2c(N)[nH]n3c(=O)c4c(nc23)CCCC4)cc1	none
O=S(=O)(Nc1ccc(N2CCCCC2)cc1)c1ccc(F)c(F)c1	none
O=C1CC(c2ccc3c(c2)OCO3)Sc2nc3ccccc3n21 (stereo not given)	STAT3 inh-1 52 | STAT3 inh-2 inactive | NFkB inh 2 inactive | STAT1 inh STAT3c inactive
CC1CCN(S(=O)(=O)c2ccc(Oc3ccc([N+](=O)[O-])cc3)cc2)CC1	STAT3 inh-1 47.2 | STAT3 inh-2 inactive | NFkB inh 2 inactive | STAT1 inh STAT3c inactive
O=C(COc1ccc(Cl)cc1)Nc1ncc([N+](=O)[O-])s1	STAT3 inh-1 47.7 | STAT3 inh-2 inactive | NFkB inh 2 inactive | STAT1 inh STAT3c inactive
Nc1c(C(=O)NCCc2ccc(Cl)cc2)sc2ccc(S(=O)(=O)N3CCCCC3)cc12	none
O=c1c2ccccc2nc(N/N=C/c2ccc(O)cc2)n1O	STAT3 inh-1 52.4 | STAT3 inh-2 inactive | NFkB inh 2 16.5 | STAT1 inh STAT3c 33.6
COc1ccc(/C=N/NC(=O)c2ccncc2)cc1Cn1nc([N+](=O)[O-])c(Br)c1C	none
CCN(CC)c1ccc2cc(-c3nc4ccccc4[nH]3)c(=O)oc2c1	APP 5'UTR act 185.2, STAT3 inh-1 98.7 | STAT3 inh-2 76.0 | NFkB inh 2 49.5 | STAT1 inh STAT3c 16.7
CC(C)c1ccc(N=C(N)N=C(N)N)cc1	none
Cc1ccc2[nH]c3c(N4CCN(Cc5ccc6c(c5)OCO6)CC4)ncnc3c2c1	STAT3 inh-1 54.2 | STAT3 inh-2 inactive | NFkB inh 2 14.8 | STAT1 inh STAT3c 17.4
CCC(CO)N=C1CC(C)(C)CC(=O)/C1=C(/O)CCCN1C(=O)c2ccccc2C1=O (stereo not given)	none

Compound activity from PubChem BioAssay.
